This note sets out measurements from the EternaBench riboswitch data.

This data set has as its system MS2 coat protein. As to the kind of experiment: apparent Kd, MS2 coat protein; higher = weaker binding; RNA-MaP array; FMN 200 µM where present. The method in brief:
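On Illumina sequencing-chip clusters, designs were transcribed by stalled E. coli RNA polymerase and titrated with SNAP-549-labelled MS2 coat protein (0.7 or 1.5 nM, doubling to 3 µM), without and then with constant ligand, in 100 mM Tris-HCl pH 7.5, 80 mM KCl, 4 mM MgCl2, BSA, DTT, yeast tRNA and Tween-20. Apparent Kd is the median of filtered per-cluster curve fits to green signal normalised to red-channel RNA signal and control-cluster median Fmax.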

Setting [1] is: designed as: OFF switch for flavin mononucleotide, no ligand.
The mark [2] stands for this setting: ligand present: flavin mononucleotide, designed as: OFF switch for flavin mononucleotide.
Setting [3] is: designed as: ON switch for flavin mononucleotide, no ligand.
[4] abbreviates: ligand present: flavin mononucleotide, designed as: ON switch for flavin mononucleotide.

As for “GCUGGUCGAGGAUAUGCAAUCGUGCUUCGGCACGUAAGAUCACAUGAGGAUCACCCAUGUAGAAGGCGACCAGC”, the apparent Kd (usually a dissociation constant that holds for the conditions of the assay) is, setting by setting: under setting [1], 19.5 nM; under setting [2], 74 nM.

Take “CAGCACGGAAACAAAGUCUUCGGACAUGAGGAUCACCCAUGUGAGGAUAUGCCUACUAAAAGUAGGCAGAAGGCACGCGUGCUG”: the “apparent Kd” value reads like this: under setting [1], 17.1 nM; under setting [2], 62.6 nM.

Turning to “AUUUAUUAGUAAGGAUAUACUAGCGAUUAGCUUGUAGAAGGUACAGUCUUAUGUAUAGCAUGUUAACAUGAGGAUCACCCAUGU”, the “apparent Kd” value by setting is: under setting [3], 23.2 nM; under setting [4], 13.1 nM.

As for “UGCUGUGUCAGAGGAUAUACUCUAAUAAUCCAUUGCAAAUAGCGAUGGACAUGAGGAUCACCCAUGUAGAAGGCUGUCACAGCA”, the “apparent Kd” value came out at 73.6 nM under setting [1] and 140 nM under setting [2].

“GACUUCCGAGGAUAUACAUGAGGAUCACCCAUGUGCUUCAGCAUUUUUUGAUGCAUGGGUAGAAGGCGGUAGUU”: the “apparent Kd” value was 261 nM under setting [1] and 281 nM under setting [2].

Regarding “CUUUUGUGAGGAUAUCAGUAGUAAUACAAUAGUAUUACUACUGAGAAGGCACAUGAGGAUCACCCAUGUUCUUC”, the “apparent Kd” value reads like this: under setting [1], 25.5 nM; under setting [2], 68.2 nM.

As to “CUAGCAACAUGAGGAUCACCCAUGUAGGAUAUCGCUAUUGUAAUCAUGAAACAUGAUUACAAUAGCGAGAAGGACAUAUGCUAG”, the “apparent Kd” value under setting [1] is 6.44 nM and the “apparent Kd” value under setting [2] came out at 9.28 nM.

As to “CCGGAAUCCUAGGAUAUGCUAGACGAUAGUCUAGCAGAAGGAGGAACAUGAGGAUCACCCAUGUGUCCUACCGG”, the “apparent Kd” value is, setting by setting: under setting [1], 17.2 nM; under setting [2], 22.1 nM.

For “ACAAAUGGAGGAUAUACAUGAGGAUCACCCAUGUUUAUCCUACAUAUGUGAUAAUAAUGUAGAAGGCCAUUUGA”, the “apparent Kd” value is 12.5 nM under setting [1] and 16.2 nM under setting [2].

For the sequence “CUGUGUAAAGGAUAUACAUGAGGAUCACCCAUGUGAUGUCCAAACCUGAACGGUUCGUGUAGAAGGUUGCUCUU”, the “apparent Kd” value under setting [1] is 20.9 nM and the “apparent Kd” value under setting [2] is 19 nM.

“CUAUGAGGAAUAGGAUAUUCGAUCAUGAGGAUAGAAGAAGGGUUACAUGAGGAUCACCCAUGUAUGCACAUGAGGAUCCCUUAG”: the “apparent Kd” value was 235 nM under setting [1] and 226 nM under setting [2].

“GCAGAAAGUGUAGGAUAUAGAAAUUAGCGGAAACGCAAUACAUGAGGAUCACCCAUGUUUCCUCACUAGAAGGGCAAAAGCUGC”: the “apparent Kd” value under setting [1] was determined as 16.8 nM and the “apparent Kd” value under setting [2] amounted to 14.1 nM.

For “UUUAUAAUAAGAUCAAUUAAUUAACAUGAGGAUCACCCAUGUGAGGAUAUCAGCUCGUGUAGAGCUGAGAAGGCACAAUAUAAG”, the “apparent Kd” value under setting [1] turned out to be 43.8 nM and the “apparent Kd” value under setting [2] was found to be 69.3 nM.

As to “UCACGGGACUAAGGAUAUACAUGAACUAUUAUUGUAGAAGGUAGAAUGUUAGAUUAUACACUAAACAUGAGGAUCACCCAUGUU”, the “apparent Kd” value runs as follows: under setting [1], 21.1 nM; under setting [2], 19.6 nM.

For the sequence “CCGGUAUAGGAGGAUAUAGGAGUCGAUAGACACCUAGAAGGCCUGACAUGAGGAUCACCCAUGUGUCCUACCGG”, the “apparent Kd” value reads like this: under setting [1], 17 nM; under setting [2], 20 nM.

Take “UUGUUGUAUGUAGGAUAUGCAUAUUAUUAUUAUGCAGAAGGACAUGAGGAUCACCCAUGUAUAUUAUUAUUAUAUGUUAUAUAU”: the “apparent Kd” value is, setting by setting: under setting [1], 26 nM; under setting [2], 34.2 nM.

For the sequence “GUGUACGGAGGAUAUAUAUGGGCAGCAUACGCUGCAGCUUCACAUGAGGAUCACCCAUGUAGAAGGCUGUACAC”, the “apparent Kd” value was 25 nM under setting [1] and 200 nM under setting [2].

With “CGACCACAUGAGGAUCACCCAUGUAAGGAUAUAUUGAAUGAGCCGGCGGCAGUAAAAGAUAGAAGGUGCGUGUA”, the “apparent Kd” value runs as follows: under setting [1], 23.1 nM; under setting [2], 22 nM.

“GGAUAGGACUGAGGAUAUACGUGCUAGAGAUACUAGCAAAAUUUCCUCACAUGAGGAUCACCCAUGUAGAAGGCUGUCCUAUCG”: the “apparent Kd” value runs as follows: under setting [1], 7.13 nM; under setting [2], 42.3 nM.

Turning to “CUUUUGUGAGGAUAUCAUUAGUAAAAAAAUAAAAUUACUACUGAGAAGGCACAUGAGGAUCACCCAUGUUCCUC”, the “apparent Kd” value under setting [1] stood at 35.5 nM and the “apparent Kd” value under setting [2] is 233 nM.

For “UGUGCGUUGAUCUUCGAUCGGUGUACAUGAGGAUCACCCAUGUAGGAUAUUCAAAGACGCAGAUAGGAGAAGGACAUUGGUUUU”, the “apparent Kd” value by setting is: under setting [1], 16.8 nM; under setting [2], 20 nM.

For “GUGGUUGUCGUAGGAUAUGUAGGAUAUUCCUACAUGAGGAUCACCCAUGUUCGCAUGGAAGAAGGAUAGAAGGACGAUGACCAG”, the “apparent Kd” value is, setting by setting: under setting [3], 76.7 nM; under setting [4], 388 nM.

Take “AACUGACAUGAGGAUCACCCAUGUCAGGAUAUGCUUCAUAAAAACAAACAAAAAUGAUGCAGAAGGGACAUGGA”: the “apparent Kd” value amounted to 16.6 nM under setting [1] and 41.6 nM under setting [2].

Consider “UUCAACGAUGAAGGAUAUCUAUGUCCAACAUGAGGAUCACCCAUGUUGAGGAUUACCUAUGUGUAGGAGAAGGUCAAUUUGACU”, for which the “apparent Kd” value is, setting by setting: under setting [3], 7.01 nM; under setting [4], 6.51 nM.

On to “GUCAGCUCGUGAGGAUAUAUAACACUGCUUCGGCAGUGUAUUAAGAUCACAUGAGGAUCACCCAUGUAGAAGGCACGAGCUGAU”, for which the “apparent Kd” value under setting [1] turned out to be 5.04 nM and the “apparent Kd” value under setting [2] came out at 8.94 nM.

For the sequence “AAGAGACAUCAGAAGGGAGCCCGAACGCACGGCUCAGGAUAUGAGAUCUUAUGUAGUACGACAUGAGGAUCACCCAUGUCCGCG”, the “apparent Kd” value reads like this: under setting [3], 36.2 nM; under setting [4], 8.27 nM.

“AAAAUUUAUUGAGGAUAUUCAUACACUGUAUACGGAGAAGGCAAACAAUCAUGAGGACAUGAGGAUCACCCAUGUUGUGACCAU”: the “apparent Kd” value by setting is: under setting [3], 18.5 nM; under setting [4], 12.2 nM.

Regarding “GGACGUCUCGUUUACAUGAGGAUCACCCAUGUCGAUAGACAUGAGGAUAUGGAUCCGAAUCGGAUCCAGAAGGCAUGGACGUCC”, the “apparent Kd” value by setting is: under setting [3], 486 nM; under setting [4], 35 nM.

Regarding “AGUGAGCAGACAGGAUAUCCACUCAGGUCUGAGUCAACGACAUGAGGAUCACCCAUGUCCUAAAAGGAGAAGGGUCAUGGUCGU”, the “apparent Kd” value under setting [3] stood at 198 nM and the “apparent Kd” value under setting [4] came out at 107 nM.

As to “UUAAAUCAUGUAGGAUAUGCAUGGCGAAGCUACGCAGAAGGACAUGAGGAUCACCCAUGUUAAAGCUACCGAGUUCGGUGGCAA”, the “apparent Kd” value is, setting by setting: under setting [1], 116 nM; under setting [2], 156 nM.

With “AGAAAGGAAGGAUAUACAAGAAAGCUGGGCAACGUCUCAGAACAUGAGGAUCACCCAUGUAGAAGGUCCAGGAA”, the “apparent Kd” value under setting [1] is 25.2 nM and the “apparent Kd” value under setting [2] was 34.3 nM.

For “UCGUCGUCAGGAUAUUUUGUAUUGCAGAUUUCGCAGUUGCCAAAGAAGGGACAUGAGGAUCACCCAUGUAGUCU”, the “apparent Kd” value runs as follows: under setting [1], 32.6 nM; under setting [2], 42.2 nM.

Take “CGUAAGAUGCAGAAGGUGUUAGCUAGAGCUACGACAUGAGGAUCACCCAUGUACUAGAAACAGUACAAGGAUAUGCAUCUUACG”: the “apparent Kd” value by setting is: under setting [3], 17.3 nM; under setting [4], 6.56 nM.

For the sequence “CGUGUUUAUGUGAGGAUAUUAUCAAGCUGAUUGUGUAAGAAGGCACAUGAGGAUCACCCAUGUGGCGAUUCCGC”, the “apparent Kd” value came to 34.2 nM under setting [1] and 215 nM under setting [2].

Take “AAGUCGAGCGUGAGGAUAUCGUUUGAACGACAGAGCGAGAAGGCACAUGAGGAUCACCCAUGUGAUUAAGCUCG”: the “apparent Kd” value runs as follows: under setting [1], 15.6 nM; under setting [2], 19.9 nM.

“GUGGUCAGACAUGAGGAUCACCCAUGUGGAAUAAAUAAGGAGAAGGAUAUGCAAUAUAGGAUAUAGUAGAAGGUCUGGUUGGUG”: the “apparent Kd” value came to 83.5 nM under setting [3] and 97.2 nM under setting [4].

For the sequence “AAAAAAAAAGUAGAGGAUAUCCAAAUGGCUACAUGAGGAUCACCCAUGUGAAGAAAAGCACAUGAGGAGAAGGCUACAAAAAAAAA”, the “apparent Kd” value under setting [3] turned out to be 26.7 nM and the “apparent Kd” value under setting [4] was determined as 13.5 nM.

For the sequence “GAGCUGUGAGGAUAUAAACCUGUGGGCUCAACCUAGCGGGUUUAGAAGGCACAUGAGGAUCACCCAUGUCCCAA”, the “apparent Kd” value was determined as 26 nM under setting [1] and 262 nM under setting [2].

For “GUCAGCUCGUGAGGAUAUACAACACUGUUUCGGCAGUGUAUUAAGAUCACAUGAGGAUCACCCAUGUAGAAGGCACGAGCUGAU”, the “apparent Kd” value reads like this: under setting [1], 13.7 nM; under setting [2], 262 nM.

Regarding “GGUCCGAGUGUGAGGAUAUGCUGGUCCUUGGAUCAGCAGAAGGCACAUGAGGAUCACCCAUGUGGAGACGGACC”, the “apparent Kd” value under setting [1] turned out to be 206 nM and the “apparent Kd” value under setting [2] amounted to 538 nM.

For “AGGCGACAUGAGGAUCACCCAUGUGAGGAUAUCGAACUCAACUGAGGAGAGAGUAAGGCGAGAAGGCACACAGU”, the “apparent Kd” value is, setting by setting: under setting [1], 22.1 nM; under setting [2], 36.4 nM.

For the sequence “GCACUGGAUGUAGGAUAUCAGGACGAUAAGUCCUGAGAAGGACAUGAGGAUCACCCAUGUGAAAAUUACCAGUGCAAUAAUAUA”, the “apparent Kd” value under setting [1] came out at 14.4 nM and the “apparent Kd” value under setting [2] was found to be 39.9 nM.

As for “AAAAGACAUGAGGAUCACCCAUGUUAAAACGUAGGAGGAUAUGUAUGGAAAACAUGCUGUACAGAAGGCCUGUGUC”, the “apparent Kd” value under setting [3] was 17.3 nM and the “apparent Kd” value under setting [4] stood at 17.1 nM.

For the sequence “GGUUGGCGAGGAUAUACAUGAGGAUCACCCAUGUGGUCCUAAGAUAAAAUAGACCUUUGUAGAAGGCGCGGGUC”, the “apparent Kd” value runs as follows: under setting [1], 136 nM; under setting [2], 122 nM.

Turning to “GGAUCGAGAGUGAGGAUAUGCUGGUCCUUGGAUCAGCAGAAGGCACAUGAGGAUCACCCAUGUGGUUCCGAUCC”, the “apparent Kd” value by setting is: under setting [1], 28.8 nM; under setting [2], 244 nM.

As for “GGAUAGGACAGAGGAUAUACGUGCUAGAGAUACUAGCAAAAUUUCCUCACAUGAGGAUCACCCAUGUAGAAGGCUGUCAUAUCG”, the “apparent Kd” value runs as follows: under setting [1], 14.8 nM; under setting [2], 306 nM.

“AUACUCUUUGUGAGGAUAUCGUUUUCUUUACGGUUCGAGAAGGCACAUGAGGAUCACCCAUGUUUGACGUGAAU”: the “apparent Kd” value came to 24.4 nM under setting [1] and 56.5 nM under setting [2].

Regarding “AAUAACAGAGGAUAUACUGUUUUAUGUAUUUAUUAUUUUAAACAUGAGGAUCACCCAUGUAGAAGGCUGAAUGA”, the “apparent Kd” value is, setting by setting: under setting [1], 23.8 nM; under setting [2], 22 nM.
